# Key:
# [1] = test system: healthy elderly subjects; test: Monitoring of treatment‐emergent adverse events; type: in vivo, human; details: 16 mg oral, single dose; within 24 hours after administration
# How it was run: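 Randomised, double-blind, placebo-controlled trial in healthy subjects aged ≥65 (n=48; 12 active:4 placebo per cohort, placebos pooled). Intranasal test compound 5.5, 11 or 22 mg or 0.9% NaCl b.i.d. for 7 days, 6 h between doses. The 11 mg active subjects later got one open-label oral 16 mg dose of the parent drug. Safety was tracked by TEAEs, nasal examination, vital signs, ECG and safety bloods.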
# [2] = 4 mg/kg in mice; cited from earlier work
structure (smiles),measurement,setting,value
"COc1ccc2c3c1O[C@H]1C[C@@H](O)C=C[C@@]31CCN(C)C2 [galantamine, reference compound]",TEAEs within 24 hours: All gastrointestinal disorders,[1],8 (66.7) number of subjects (percentage
same,TEAEs within 24 hours: Any events,[1],10 (83.3) number of subjects (percentage
same,TEAEs within 24 hours: Diarrhea,[1],1 (8.3) number of subjects (percentage
same,TEAEs within 24 hours: Nausea,[1],5 (41.7) number of subjects (percentage
same,TEAEs within 24 hours: Vomiting,[1],5 (41.7) number of subjects (percentage
same,brain‐to‐blood ratio,[2],2.1

# — article PMC7551138 (Alzheimer's & Dementia : Translational Research & Clinical …, 2020)
